Source: ChEMBL document CHEMBL1156797, “Synthesis and antiplasmodial activity of new indolone N-oxide derivatives” (J Med Chem, 2010)

Key:
Plasmodium falciparum [1] = assay: Antimalarial activity against chloroquine-resistant Plasmodium falciparum FcB1 assessed as [3H]hypoxanthine incorporation after 48 hrs by beta-counter; assay type: functional, organism-based; details: FcB1/Columbia
Procedure, shortened: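 Primary assay (Toulouse) on FcB1 cultured in RPMI with 25 mM HEPES and 10% human serum, O RBCs. Serial dilutions in triplicate, 2% parasitaemia, 2% haematocrit, 48 h at 37 °C, 5% CO2. [3H]-hypoxanthine added at 24 h, freeze-thaw harvest, β-counting. IC50 by linear regression on the linear segment of the semilog inhibition curve. Three independent repeats.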

[2] = Cytotoxicity against human MCF7 cells after 48 hrs by MTT assay; assay type: cell-based
[3] = Selectivity index, ratio of CC50 for human MCF7 cells to IC50 for chloroquine-resistant Plasmodium falciparum FcB1; assay type: functional
Procedure, shortened: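 XTT 0.5 mg/mL added for 180 min, formazan read at 450 nm, value taken from dose–response curves, two experiments in triplicate. This CC50 is divided by the FcB1 IC50 to give the index.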

Plasmodium falciparum [4] = assay: Resistance index, ratio of IC50 for chloroquine-resistant Plasmodium falciparum FcB1 to IC50 for drug-sensitive Plasmodium falciparum 3D7; assay type: functional
Plasmodium falciparum [5] = assay: Antimalarial activity against drug-sensitive Plasmodium falciparum 3D7 assessed as [3H]hypoxanthine incorporation by scintillation counting; assay type: functional, organism-based
Plasmodium falciparum [6] = assay: Antimalarial activity against Plasmodium falciparum K1 assessed as [3H]hypoxanthine incorporation by scintillation counting; assay type: functional, organism-based
[7] = Cytotoxicity against human KB cells after 72 hrs by alamar blue assay; assay type: cell-based
Procedure, shortened: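 KB cells were seeded at 4×10^4 cells/mL in RPMI 1640 with 10% heat-inactivated FCS and left 24 h at 37 °C, 5% CO2. A dilution series was added in triplicate for 72 h, then AlamarBlue for 2–4 h. Fluorescence was read at ex 530/em 585 nm, with podophyllotoxin as positive control and values from curve fitting.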

[8] = Selectivity index, ratio of CC50 for human KB cells to IC50 for drug-sensitive Plasmodium falciparum 3D7; assay type: functional
Procedure, shortened: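 The 3D7 value came from [3H]hypoxanthine incorporation: synchronized culture at 0.5% parasitaemia, 2.5% hematocrit, Albumax-supplemented medium, 2-fold dilutions from 100 to 0.05 μM in triplicate, label added at 24 h and harvested at 48 h.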

Plasmodium falciparum [9] = assay: Resistance index, ratio of IC50 for chloroquine-resistant Plasmodium falciparum K1 to IC50 for drug-sensitive Plasmodium falciparum 3D7; assay type: functional

Row | SMILES | IC50 (Plasmodium falciparum [1]) [µM] | CC50 at 48 h [2] [µM] | Ratio CC50/IC50 [3] | Ratio IC50 (Plasmodium falciparum [4]) | IC50 (Plasmodium falciparum [5]) [µM] | IC50 (Plasmodium falciparum [6]) [µM] | CC50 at 72 h [7] [µM] | Ratio CC50/IC50 [8] | Ratio IC50 (Plasmodium falciparum [9])
1 | O=C1C(c2ccc(Cl)cc2)=[N+]([O-])c2ccccc21 | 0.272 | 17.8 | 66 |  |  |  |  |  | 
2 | COc1ccc(C2=[N+]([O-])c3ccc(OC)cc3C2=O)c(C)c1 | 1.04 | 0.3 | 0.3 |  |  |  |  |  | 
3 | CC(C)CC1=[N+]([O-])c2ccccc2C1=O | > 4.5 | 43.1 | <9 |  |  |  |  |  | 
4 | COc1ccc2c(c1)C(=O)C(c1ccc(C)c(C)c1)=[N+]2[O-] | 0.037 | 26 | 702.7 | 0.3 | 0.142 | 0.178 | 148 | 980 | 1.2
5 | O=C1C(c2ccc(F)cc2)=[N+]([O-])c2ccccc21 | 0.12 | 8.7 | 72.5 |  |  |  |  |  | 
6 | COc1ccc2c(c1)C(=O)C(c1ccc(-c3ccc(Cl)cc3)cc1)=[N+]2[O-] | 0.63 | 12.1 | 19 |  |  |  |  |  | 
7 | COc1ccc(C2=[N+]([O-])c3cc(Cl)ccc3C2=O)cc1 | 0.191 | 22.2 | 116.5 |  |  |  |  |  | 
8 | COc1cc2c(cc1OC)[N+]([O-])=C(c1ccc(C)cc1)C2=O | 0.265 |  |  |  |  |  |  |  | 
9 | COc1ccc2c(c1)C(=O)C(c1ccc(N)cc1)=[N+]2[O-] | 0.024 | 12.7 | 528 |  |  |  |  |  | 
10 | O=C1C(c2ccc(Cl)c(C(F)(F)F)c2)=[N+]([O-])c2ccccc21 | 1.04 | 2 | 1.9 |  |  |  |  |  | 
11 | O=C1C(c2ccc(Cl)cc2)=[N+]([O-])c2cc(C(F)(F)F)ccc21 | 0.186 | 3.1 | 16.5 |  |  |  |  |  | 
12 | COc1ccc2c(c1)C(=O)C(c1ccc(NC(C)=O)cc1)=[N+]2[O-] | 0.4 | 7.4 | 18.5 |  |  |  |  |  | 
13 | COc1ccc2c(c1)C(=O)C(c1ccc(Cl)cc1)=[N+]2[O-] | 0.21 | 21.5 | 102 | 3.4 | 0.062 | 0.059 | 469 | 7564 | 1
14 | O=C1C(c2ccc(Cl)c(Cl)c2)=[N+]([O-])c2ccccc21 | 0.155 | 13.7 | 88 | 1.6 | 0.098 | 0.08 | 570 | 5816 | 0.8
15 | O=C1C(c2ccc(Oc3ccccc3)cc2)=[N+]([O-])c2cc(OCc3ccccc3)ccc21 | 0.665 | 2.2 | 3.2 |  |  |  |  |  | 
16 | COc1ccc(C2=[N+]([O-])c3cc(OC(F)(F)F)ccc3C2=O)cc1 | 0.133 | 11.7 | 88.1 | 6.3 | 0.021 | 0.112 | 16 |  | 5.3
17 | COc1ccc2c(c1)C(=O)C(c1ccccc1Cl)=[N+]2[O-] | 1.13 |  |  |  |  |  |  |  | 
18 | Cc1ccc(C2=[N+]([O-])c3ccccc3C2=O)cc1 | 1.77 | 15 | 8.5 |  |  |  |  |  | 
19 | COc1ccc2c(c1)C(=O)C(c1ccc(C(C)(C)C)cc1)=[N+]2[O-] | 0.204 | 11 | 53.9 |  |  |  |  |  | 
20 | COc1ccc(C2=[N+]([O-])c3cc(C(F)(F)F)ccc3C2=O)cc1 | 0.135 | 7.9 | 58.8 |  |  |  |  |  | 
21 | COc1ccc(C2=[N+]([O-])c3ccc(OC)cc3C2=O)cc1 | 0.04 | > 35.3 | >882 | 0.5 | 0.082 | 0.016 | 874 | 10658 | 0.2
22 | COc1ccc2c(c1)C(=O)C(c1ccc(C(F)(F)F)cc1)=[N+]2[O-] | 0.043 | 11.7 | 273 | 86 | < 0.0005 | 0.0019 | 110 | >220 | 3.8
23 | COc1ccc2c(c1)C(=O)C(c1ccccc1)=[N+]2[O-] | 0.184 | 13.4 | 73 |  |  |  |  |  | 
24 | O=C1C(c2ccc(Cl)c(Cl)c2)=[N+]([O-])c2cc3c(cc21)OCO3 | 0.195 | 7.4 | 38.1 |  |  |  |  |  | 
25 | COc1ccc2cc(C3=[N+]([O-])c4cc(OCc5ccccc5)ccc4C3=O)ccc2c1 | 0.73 |  |  |  |  |  |  |  | 
26 | O=C1C(c2ccc(Oc3ccccc3)cc2)=[N+]([O-])c2ccccc21 | 0.264 | 11.1 | 42 | 1.8 | 0.148 | 0.06 |  |  | 0.4
27 | COC(=O)c1ccc2c(c1)[N+]([O-])=C(c1ccc(OC)cc1)C2=O | 0.206 | 40.2 | 194.9 |  |  |  |  |  | 

Row | SMILES | IC50 (Plasmodium falciparum [1]) [µM] | CC50 at 48 h [2] [µM] | Ratio CC50/IC50 [3] | Ratio IC50 (Plasmodium falciparum [4]) | IC50 (Plasmodium falciparum [5]) [µM] | IC50 (Plasmodium falciparum [6]) [µM] | CC50 at 72 h [7] [µM] | Ratio CC50/IC50 [8] | Ratio IC50 (Plasmodium falciparum [9])
28 | COc1ccc(C2=[N+]([O-])c3cc([N+](=O)[O-])ccc3C2=O)cc1 | 0.345 | 21.8 | 63.2 |  |  |  |  |  | 
29 | O=C1C(c2ccc([N+](=O)[O-])cc2)=[N+]([O-])c2ccccc21 | 0.056 | 2.8 |  |  |  |  |  |  | 
30 | O=C1C(c2ccc(C(F)(F)F)cc2)=[N+]([O-])c2ccccc21 | 1.17 | 34.3 | 29 |  |  |  |  |  | 
31 | O=C1C(c2ccc(F)cc2)=[N+]([O-])c2cc3c(cc21)OCO3 | 1.71 |  |  |  |  |  |  |  | 
32 | COc1ccc2c(c1)C(=O)C(c1ccc(Cl)c(C)c1)=[N+]2[O-] | 0.003 | 10.3 | 3425 |  |  |  |  |  | 
33 | O=C1C(c2ccc(CO)cc2)=[N+]([O-])c2ccccc21 | 3.95 | 39.5 | 10 |  |  |  |  |  | 
34 | O=C1C(c2ccsc2)=[N+]([O-])c2cc(Cl)ccc21 | 0.13 | 4.9 | 38 |  |  |  |  |  | 
35 | COc1ccc2c(c1)C(=O)C(c1ccsc1)=[N+]2[O-] | 0.27 | 12.3 | 45.5 |  |  |  |  |  | 
36 | CCN(CC)c1ccc(C2=[N+]([O-])c3ccc(OC)cc3C2=O)cc1 | 0.131 | 17.6 | 134 |  |  |  |  |  | 
37 | COc1ccc2c(c1)C(=O)C(c1cc(OC)c3ccccc3c1)=[N+]2[O-] | 0.135 | 14.4 | 107 |  |  |  |  |  | 
38 | CCc1ccc(C2=[N+]([O-])c3ccccc3C2=O)cc1 | 2.75 | > 39.8 | >14 |  |  |  |  |  | 
39 | COc1ccc2c(c1)C(=O)C(c1ccc(OC)c(C)c1)=[N+]2[O-] | 0.044 | > 33.6 | >764 |  |  |  |  |  | 
40 | COc1ccc2c(c1)[N+]([O-])=C(c1ccc(Cl)cc1)C2=O | 0.15 | 10.4 | 69 |  |  |  |  |  | 
41 | CCCC1=[N+]([O-])c2ccccc2C1=O | 12.2 | 26.4 | 2 |  |  |  |  |  | 
42 | COc1ccc2cc(C3=[N+]([O-])c4cc5c(cc4C3=O)OCO5)ccc2c1 |  | 25.6 |  |  |  |  |  |  | 
43 | COc1ccc(C2=[N+]([O-])c3cc(OC)ccc3C2=O)cc1 | 0.106 | 8.8 | 83.3 |  |  |  |  |  | 
44 | O=C1C(c2ccccc2)=[N+]([O-])c2cc3c(cc21)OCO3 | 12.7 |  |  |  |  |  |  |  | 
45 | COc1ccc2cc(C3=[N+]([O-])c4ccccc4C3=O)ccc2c1 |  | 15.3 |  |  |  |  | 233 | 2589 | 
46 | COc1ccc2c(c1)C(=O)C(c1ccc(OC(F)(F)F)cc1)=[N+]2[O-] | 0.02 | 8.3 | 415 | 0.7 | 0.03 | 0.081 | 11 |  | 2.7
47 | COc1cc2c(cc1OC)[N+]([O-])=C(c1ccccc1)C2=O | 1.89 |  |  |  |  |  |  |  | 
48 | COc1ccc(C2=[N+]([O-])c3cc(C)ccc3C2=O)cc1 | 0.198 | 14.9 | 75 |  |  |  |  |  | 
49 | O=C1C(c2ccc(Oc3ccccc3)cc2)=[N+]([O-])c2cc3c(cc21)OCO3 | 0.165 | 12.2 | 74 | 0.6 | 0.285 | 0.138 |  |  | 0.5
50 | COc1ccc2c(c1)C(=O)C(c1ccc(Cl)c(Cl)c1)=[N+]2[O-] | 0.1 | 8.1 | 81 |  |  |  |  |  | 
51 | COc1ccc2c(c1)C(=O)C(c1ccc(Cl)cc1Cl)=[N+]2[O-] | 0.227 | > 31 | >136 |  |  |  |  |  | 
52 | COc1ccc2c(c1)C(=O)C(c1ccc(C(C)=O)cc1)=[N+]2[O-] | 0.256 | 40.2 |  |  |  |  |  |  | 
53 | CCC1=[N+]([O-])c2cc3c(cc2C1=O)OCO3 | 3.56 | 59 | 16 |  |  |  |  |  | 
